This is a sample that favours compounds with a hit; in the whole collection about 2.4% have one here.
Cneo AK release = causes C. neoformans cell lysis | adenylate kinase release luminescence, 4 h; normalised: neutral wells 0, clomiphene wells 100 | lysis activity, % at 15 µM | 360,000 tested, 0.2% active | AID 651654;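 active means mean lysis activity across replicates of at least 80%, whatever share of replicates individually reach that level; inactive means mean lysis activity below 80%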
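Material – Cryptococcus neoformans yeast cells · Quantity – 5 × 10^6 yeast cells/mL · Buffer or medium – YPD medium · Compound – single dose · Timing – 4 h static compound exposure, 37 °C, read 1 h post-reagent · Signal – adenylate kinase release luminescence · Read-out basis – lysis from increased AK signal · Benchmarks – Clomiphene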
Rtt109 HAT inh = inhibitors of Candida albicans Rtt109/Vps75 histone acetyltransferase | Q5AAJ8 | purified Rtt109/Vps75, ThioGlo CoA-SH fluorescence, 4 h | inhibition, % at 34.9 µM | 330,000 tested, 0.16% active | AID 540336;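 active means inhibition of at least 50% in every replicate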
Target sequence (Q5AAJ8 whole entry, looked up): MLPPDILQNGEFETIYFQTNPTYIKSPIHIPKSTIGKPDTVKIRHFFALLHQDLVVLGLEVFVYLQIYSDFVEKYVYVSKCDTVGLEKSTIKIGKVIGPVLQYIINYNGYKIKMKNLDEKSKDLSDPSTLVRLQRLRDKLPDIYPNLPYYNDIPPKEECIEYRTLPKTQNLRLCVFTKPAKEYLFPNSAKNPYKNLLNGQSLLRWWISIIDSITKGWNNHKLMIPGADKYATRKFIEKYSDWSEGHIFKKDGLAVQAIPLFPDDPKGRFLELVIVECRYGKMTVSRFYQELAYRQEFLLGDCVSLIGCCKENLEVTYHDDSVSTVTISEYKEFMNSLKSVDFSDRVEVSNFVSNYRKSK
miR122 inh = blocks miR-122 activity in Huh7 sensor cells. 340,000 tested, 0.3% active. activation (reporter increase), % at 12.5 µM. Huh7 miR-122 Renilla luciferase sensor, 48 h; neutral wells = 0, positive control = 100;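 active means mean replicate activation score at least 90 and every replicate individually at or above 90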;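 further: higher luciferase means less miR-122 activity so hits act as miR-122 inhibitors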
HIV Env fusion = blocks HIV Env-driven cell-cell fusion. HeLa-JRFL Env/CEM21 cell fusion, luciferase. inhibition, % at 12.3 µM. 360,000 tested, 1.1% active. AID 651610;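 active means mean replicate inhibition score of at least 50 and every replicate individually at or above 50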
dFosB act = activators of mouse delta FosB homodimer | purified delta FosB, TAMRA-CDK5 oligo fluorescence polarization; percent of positive-control signal above neutral wells | P13346 | activation, % at 25 µM | 340,000 tested, 0.99% active;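 active means mean activation above about 17%, with every replicate also reaching it, limit read from the data, passing the limit was not always enough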
INS-1E GSIS act = primary screen for activators of insulin secretion dependent on glucose, INS-1E cells, GLuc reporter luminescence; AID 743287; 370,000 tested, 0.61% active; INS-1E GLuc reporter insulin secretion, 2-3 h; activation, % at 16.6 µM;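 active means lowest replicate activation of at least 40%, so every replicate reaches that level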
A number is an active result; – = inactive; · = not tested or not shown; [ ] = remark or other dose.

SMILES	Cneo AK release	Rtt109 HAT inh	miR122 inh	HIV Env fusion	dFosB act	INS-1E GSIS act
O=C(C[C@H]1C[C@@H]2c3cc(NC(=O)c4cccnc4)ccc3O[C@@H]2[C@@H](CO)O1)NCCc1ccccc1	81	·	–	–	·	–
Cc1ccc(S(=O)(=O)Nc2ccccc2C(C(=O)OC(C)(C)C)C(=O)OC(C)(C)C)cc1	·	·	·	57.4	·	–
COc1ccc(NC(=O)Nc2ccc3c(c2)C(=O)N([C@@H](C)CO)C[C@@H](C)[C@H](CN(C)C(=O)Cc2ccccc2)OCCCC[C@H](C)O3)cc1	115	·	–	–	·	–
CN1c2ccc(-c3ccccc3)cc2[C@H]2[C@H](CCN2C(=O)Cc2ccccc2)[C@@H]1CO	–	·	–	·	·	–
CC(C)c1ccccc1NC(=S)NN(Cc1ccccc1)c1ccccc1	230.6	·	–	–	–	–
CNC[C@H]1OCCCC[C@H](C)Oc2ccc(NC(=O)Nc3ccc4c(c3)OCO4)cc2C(=O)N([C@H](C)CO)C[C@@H]1C	·	·	–	–	·	–
C=CCOc1ccc(C2NC(=S)NC(C)=C2C(=O)c2ccccc2)cc1OC (stereo not given)	·	–	·	–	–	–
CCCC#Cc1ccc([C@@H]2[C@@H](CO)N3C(=O)CN(C(=O)NCCC)C[C@H]23)cc1	·	·	·	·	·	–
COc1ccc([C@@H]2[C@@H]3C(=O)N(C(C)(C)C)C(=O)[C@@H]3[C@]3(CC(C)C)C(=O)N(c4cccc(Br)c4)C(=O)N23)cc1	–	–	–	90	–	–
C[C@H]1CN([C@@H](C)CO)S(=O)(=O)c2ccc(-c3ccccc3)cc2O[C@@H]1CN(C)C(=O)C1CCCCC1	–	·	–	–	·	–
CC(=O)N1[C@H](C(=O)N2CCc3ccccc3C2)[C@@H](CO)[C@@H]2Cn3c(ccc(-c4cccnc4)c3=O)[C@@H]21	–	·	–	·	·	–
C[C@@H]1CCCCO[C@H](CN(C)C(=O)c2ccccc2)[C@@H](C)CN([C@@H](C)CO)C(=O)c2cc(NC(=O)Nc3ccc(F)cc3)ccc2O1	–	·	–	–	·	–
C/C=C/c1ccc([C@@H]2[C@@H](CO)N3CCCCN(C(=O)Nc4ccc(OC)cc4)C[C@H]23)cc1	102	·	–	·	·	–
COc1ccc2nc3ccccc3nc2c1NC(=O)c1ccc(Cl)cc1	–	–	–	–	–	70.1
CCOC(=O)c1cnc(SCC(=O)OCC(=O)NC2CCS(=O)(=O)C2)nc1N (stereo not given)	·	–	–	–	–	42.5
Cc1noc(C)c1S(=O)(=O)N(C)C[C@@H]1OCCCC[C@@H](C)Oc2ccc(NC(=O)NC3CCCCC3)cc2C(=O)N([C@H](C)CO)C[C@@H]1C	–	·	–	–	·	–
CCCNC(=O)C[C@@H]1C[C@H]2c3cc(NC(=O)c4cccnc4)ccc3O[C@H]2[C@H](CO)O1	–	·	–	71[16.7 µM]	·	–
CC(=O)NS(=O)(=O)c1cccnc1Nc1cccc(Cl)c1	–	–	–	·	–	·
Cc1noc(C)c1CSc1nc2ccccc2c(=O)n1-c1ccc(Cl)cc1	–	–	–	62.0	–	–
CCCCCC(O)(c1ccc(OCC)cc1)C(CN1CCOCC1)c1ccccc1 (stereo not given)	–	–	·	59.0	–	–
C[C@H](CO)N1C[C@H](C)[C@H](CN(C)S(=O)(=O)c2ccccc2)Oc2ncc(C#Cc3ccc(C(F)(F)F)cc3)cc2C1=O	–	·	–	–	·	–
C[C@@H]1CN([C@H](C)CO)C(=O)c2cc(NC(=O)Nc3cccc4ccccc34)ccc2O[C@@H](C)CCCCO[C@@H]1CN(C)C(=O)c1ccccc1	–	·	–	–	·	–
Oc1ccc(/C=N/N=C(c2ccccc2)c2ccccc2)c(O)c1O	·	–	·	–	–	–
C(=C\c1ccccc1)/CN1CCN(c2ncnc3c2oc2ccccc23)CC1	·	–	–	77.7	–	–
COc1ccc([C@@H]2[C@@H]3C(=O)N(C(C)(C)C)C(=O)[C@@H]3[C@]3(CC(C)C)C(=O)N(c4ccc(C(F)(F)F)cc4)C(=O)N23)cc1	–	–	·	109	–	–
SMILES	Cneo AK release	Rtt109 HAT inh	miR122 inh	HIV Env fusion	dFosB act	INS-1E GSIS act
COc1ccccc1CN1C[C@@H]2C[C@@H](C3=Cc4cc(Cl)ccc4OC3)N3CCC[C@@]23C1=O	·	–	·	66.6	–	–
COc1ccccc1CNC(=O)COC(=O)c1cccnc1SCC(=O)NCc1ccccc1OC	–	–	·	–	41	–
Cc1noc(C)c1S(=O)(=O)N(C)C[C@H]1Oc2ccc(NC(=O)Nc3ccccc3)cc2CC(=O)N([C@H](C)CO)C[C@H]1C	·	·	–	69.4[16.7 µM]	·	–
CC(=O)c1c(O)cc2c3c1OC(C)(C)C1CCC(C)(CC31)O2 (stereo not given)	–	·	·	68.9	·	–
C[C@@H](NC(=O)C[C@@H]1C=C[C@@H](NC(=O)C2CCC2)[C@@H](CO)O1)c1ccccc1	–	·	·	–	·	–
Cc1ccc(Cn2ncc3c(N4CCN(c5ccc(C)cc5)CC4)ncnc32)cc1	–	–	–	90.9	–	·
CC(C)C[C@@H]1CN=C(N)N1C[C@@H]1CCCN1C[C@H](C)N1C[C@@H](Cc2ccccc2)N(CCc2ccc(Cl)c(Cl)c2)C1=N	–	75	–	·	–	·
Nn1c(-c2ccccc2)cc(-c2ccccc2)cc1=O	–	–	–	–	–	67
CN(C)S(=O)(=O)c1ccc2oc(SCC(N)=O)nc2c1	·	–	–	·	–	·
CCN(CCO)c1nc(NCc2ccccc2)c2cnn(C)c2n1	–	–	–	–	–	–
C[C@@H]1CC=CC[C@H](c2ccc(F)cc2)NC(=O)[C@H](C)N(C)C(=O)c2ccccc2O1 (mixture of isomers)	·	·	·	·	·	–
COc1ccc(CN2C[C@H](C)[C@@H](OC)CN(C)C(=O)c3ccc(NC(=O)C4CC4)cc3OC[C@@H]2C)cc1	·	·	·	·	·	–
Cc1ccc(S(=O)(=O)N2CCC(C(=O)Nc3nnc(-c4ccc(F)cc4)s3)CC2)cc1	·	–	·	–	–	–
C=CCOc1c(Br)cc(CNc2ccc(NC(=O)C(C)C)c(OC)c2)cc1OC	–	–	–	89.7	–	–
C=C(C)CSc1nc2c(c(=O)[nH]c(=O)n2C)n1CCC(C)C	–	–	–	–	–	55
CCCC(=O)N1CC2(C1)CN(Cc1ccc(Cl)cc1)[C@H](CO)c1[nH]c3cc(OC)ccc3c12	·	·	·	·	·	–
C[C@H](CO)N1C[C@H](C)[C@@H](CN(C)C(=O)[C@H](C)c2ccccc2)OCc2ccccc2-c2c(n(C)c3ccccc23)C1=O	·	·	·	·	·	–
O=C(NCC[C@@H]1CC[C@@H](NC(=O)C2CCCCC2)[C@@H](CO)O1)c1cnccn1	–	·	·	–	·	–
CO[C@@H]1CN(C)C(=O)c2ccc(NC(=O)Nc3ccccc3)cc2OC[C@@H](C)NC[C@@H]1C	·	·	·	·	·	–
CCC(=O)Nc1ccc2c(c1)C(=O)N(C)C[C@@H](OC)[C@@H](C)CN(C(=O)c1cnccn1)[C@@H](C)CO2	–	·	·	·	·	–

Screening data: PubChem, Broad Institute
